STAT1 blocker: STAT1 signaling inhibitors, primary screen, cell-based, HTS, luciferase reporter | NIH 3T3 STAT1-luciferase reporter, IFN-gamma, luminescence | inhibition, % at 5.5 µM | 200,000 compounds, 0.35% hits | AID 920, 2007;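 active means inhibition above a set limit, the mean inhibition across all tested compounds plus 3 SD, cut at about 34% in these data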
STAT1 activator: STAT1 signaling activators, primary screen, cell-based, HTS, luciferase reporter; activation (% of control), % at 5.5 µM; NIH 3T3 STAT1-luciferase reporter, IFN-gamma, luminescence; 100% = IFN-gamma alone, no compound; AID 932, 2007; 200,000 compounds, 2.6% hits;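 active means activation above the screen-wide mean activation plus 3 SD, cut at about 130% in these data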
STAT3 blocker: IL-6 driven STAT3 reporter inhibitors, primary screen, U3A cells, luciferase, luminescence, MLSCN library. IL-6 STAT3-luciferase reporter; host cell line lacks STAT1. inhibition, % at 5.5 µM. 190,000 compounds, 0.89% hits;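 active means inhibition above the mean inhibition across all screened compounds plus 3 SD, cut at about 44% in these data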
STAT3 activator: IL-6 driven STAT3 reporter potentiators, primary screen, U3A cells, luciferase, luminescence, MLSCN library | 190,000 compounds, 0.91% hits | activation (% of control), % at 5.6 µM | IL-6 STAT3-luciferase reporter; 100% = signal with IL-6 EC80 alone | AID 871, 2007;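 active means activation above the screen-wide mean of compound activation plus 3 SD, cut at about 130% in these data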
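Test system: STAT3-luciferase reporter U3A cells; Detection: reporter luminescence signal; Times: 1 h compound pre-exposure, 6 h IL-6 stimulation, 37 °C; Benchmarks: IL-6-only high control; Also added: IL-6 stimulus at 33 ng/mL final.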
Hits are given with their value; n = inactive; x = no result given. Sampled rows, rich in hits. Any-hit rate of the full collection: about 4.3%.

SMILES | STAT1 blocker | STAT1 activator | STAT3 blocker | STAT3 activator
CNC(=O)c1cc2cccc(OC)c2oc1=O | n | n | n | n
Cc1cc(N2CC(C)OC(C)C2)n2cc(-c3ccccc3)nc2n1 (centres undefined) | n | n | n | n
CCCc1cc(C(=O)Nc2ccc(C)cc2)no1 | n | 135 | n | n
O=C(Nc1ccc([N+](=O)[O-])cc1)C(Cc1ccccc1)N1C(=O)c2cccc3cccc(c23)C1=O (centres undefined) | n | n | n | 135
COc1cc(C(=O)N2CCN(c3ccccc3)CC2)c([N+](=O)[O-])cc1OC | n | n | n | n
CCCc1cc(=O)n2[nH]c(C(F)(F)F)nc2n1 | n | n | n | n
Cc1ccc(-c2cn3cccc(C)c3n2)cc1 | n | n | n | n
CCc1ccc(C(=O)NC2CCCCC2)s1 | n | 140.7 | n | n
Cc1nn(-c2ccccc2)c(N)c1N=Nc1cccnc1 | n | 132.9 | n | n
CCOCCCn1c(=N)c(C(=O)Nc2cc(C)on2)cc2c(=O)n3ccccc3nc21 | n | n | n | n
c1coc(-c2nnc(NC3=NCCC3)o2)c1 | n | 129 | n | n
COc1ccc(/C=C2/C(=O)OCc3cc(OC)c(OC)cc32)cc1 | n | n | n | n
Cc1ccc(CCC(=O)Nc2ccccc2F)s1 | n | 136.6 | n | n
COc1ccc2cc(C(=O)Nc3ccc(Cl)cc3)sc(=O)c2c1OC | n | n | n | n
Cc1ccc(C(=O)Nc2ccc3nc(C)sc3c2)s1 | n | 140.6 | n | n
CC(C)C1COC(c2cccc3ccccc23)=N1 (centres undefined) | n | 142.9 | n | n
CCn1cc(-c2cc(C(=O)O)c3ccccc3n2)c(C)n1 | n | n | n | n
Cc1ccccc1C(C(=O)NC1CCCC1)N(C(=O)CNC(=O)c1ccco1)c1cccnc1 (centres undefined) | n | n | n | n
NC(=O)c1ccsc1NC(=O)c1ccc2c(c1)CCCC2 | n | 138.8 | n | n
COc1cccc(N/C=C/c2onc(C)c2[N+](=O)[O-])c1 | n | 143.7 | n | n
Cc1ccccc1-n1cc(CNC(=O)CCc2nnc(CCc3ccccc3)o2)cn1 | n | n | n | n
Cc1nc2ccc(NC(=O)c3ccc(Cl)c(S(=O)(=O)N(C)c4ccccc4)c3)cc2s1 | n | n | n | n
N/C(=N\OC(=O)COc1cc(Cl)c(Cl)cc1Cl)c1ccncc1 | n | 131 | n | n
Cc1ccc(C(=O)NC(=S)NCC2CCCO2)cc1[N+](=O)[O-] (centres undefined) | n | n | n | n
O=C(O)c1ccc2c(c1)C(=O)N(c1cccc(-c3nc4ccccc4s3)c1)C2=O | n | 129.5 | n | n
SMILES | STAT1 blocker | STAT1 activator | STAT3 blocker | STAT3 activator
NNc1nc(-c2ccccc2Cl)nc2sc3c(c12)CCCC3 | n | n | n | n
Cc1ccc2[nH]c3c(N4CCCCCC4)ncnc3c2c1 | 36 | n | 68 | n
COC(=O)C1=C(C)N(CCc2c[nH]c3ccccc23)C(=O)/C1=C\N(C)C | n | n | n | n
O=C(NC1=NCCS1)c1ccc(Br)s1 | n | 137.5 | n | n
C(=N\Nc1nc(-c2ccccc2)cs1)/c1ccco1 | n | 146.9 | n | n
O=C(O)CCn1c(=O)sc2ccccc21 | n | n | n | n
Cc1cc(NC(=O)c2ccc(-c3ccccc3F)o2)no1 | n | 144 | n | n
CC(=O)Nc1ccc(S(=O)(=O)Nc2cccc(-c3nc4ccccc4o3)c2)cc1 | n | n | n | n
COC(=O)c1sccc1N/N=C/c1ccc(OC)c(OC)c1OC | n | 129.1 | n | n
CN(C)C(=O)c1ccc(COc2ccccc2Br)o1 | n | 132.3 | n | n
Cc1cc(C(=O)CSc2nncn2C)c(C)n1-c1ccccc1 | n | n | n | n
c1ccc(-c2cnn3c(-c4ccccc4)c(-c4ccccc4)nc3n2)cc1 | n | n | n | n
Cc1cc(NC(=O)CN2CCc3ccccc3C2)nc2c1c(=O)oc1ccccc12 | n | n | x | x
Cc1cc(NC(=O)c2ccc(-c3ccc(F)c(Cl)c3)o2)no1 | n | n | n | n
COc1cc(C(=O)NCc2ccc(-c3nc4ccccc4s3)cc2)cc(OC)c1OC | n | 141 | n | n
N#Cc1c(SCC(N)=O)nc2c(c1-c1ccc(OCc3ccccc3)cc1)CCCC2 | n | n | n | n
O=C(CSc1n[nH]c(=O)[nH]c1=O)N/N=C/c1ccccc1 | n | n | n | n
CC(C)(C)CC(=O)Nc1nnc(C(F)(F)F)s1 | n | n | n | n
COc1ccccc1Nc1nnc(SCc2cc(=O)n3cc(C)ccc3n2)s1 | n | n | n | n
Cc1nc2c(sc3nc4c(cc32)COC(C)(C)C4)c(=O)n1CC(=O)NCc1ccco1 | n | 131 | n | n
COc1ccc(N/C=C/C(=O)c2ccc(Cl)cc2)cc1 | n | 140 | n | n
CC1CCCN(c2ccc(C(=O)NCc3ccccc3)cn2)C1 (centres undefined) | n | 136.9 | n | n
CCOC(=O)c1cnc(SCCN2CCOCC2)nc1N | n | n | n | n
C=CCNC(=S)NNC(=O)COc1ccc(Br)cc1 | n | n | n | n
CCC(C(=O)O)n1nc(-c2ccccc2)c2cc(Cl)ccc21 (centres undefined) | n | n | n | n
SMILES | STAT1 blocker | STAT1 activator | STAT3 blocker | STAT3 activator
COc1cccc(N(C(=O)CS(=O)CC(=O)Nc2ccc(F)cc2)C(C(=O)NC2CCCCC2)c2cccs2)c1 (centres undefined) | n | n | n | n
CC(=O)Nc1ccccc1OCC(=O)c1ccc2c(c1)OCO2 | n | 135 | n | n
CCCN(c1ccc(C(C)C)cc1)S(=O)(=O)c1c(C)noc1C | n | n | n | n
CC1(C)CC(=O)C/C(=N/Nc2nc3ccccc3s2)C1 | n | n | n | n
O=C(CCc1nc2ccccc2c(=O)[nH]1)OCc1ccc(Cl)cc1Cl | n | n | n | n
CCN(CC)CCCNC(=O)c1cc(-c2ccc(Cl)c(Cl)c2)on1 | n | n | n | n
CC(C)=CC(=O)Nc1ccc(Cl)cc1 | n | 132 | n | n
CCOc1ccc2oc(=O)cc(C)c2c1 | n | 132.8 | n | n
Cc1cnc(NC(=O)c2cc3ccccc3o2)s1 | 43.4 | n | 59.5 | n
O=C(/C=C\c1ccccc1[N+](=O)[O-])Nc1ccccc1 | n | 135 | n | n
O=C(NNC(=O)c1ccc([N+](=O)[O-])cc1Cl)c1ccncc1 | n | n | n | n
C(=N\Nc1nc(-c2ccccc2)cs1)/c1cccs1 | n | 144.9 | n | n
S=C(Nc1ccccc1)Nc1ccc(OCc2ccc(Cl)cc2Cl)cc1 | 59 | n | 64 | n
Cc1ccc2nc(-c3ccc(NS(=O)(=O)c4ccccc4)cc3)sc2c1 | n | n | n | n
Nc1nc(-c2ccccc2)c(N=Nc2cccnc2)s1 | n | n | n | n
CCC(C)(C)c1ccc(Oc2ccc(N)cc2)cc1 | 69.6 | n | 81.3 | n
Cc1ccc(C(=O)Nc2ncc(Cc3ccc(F)cc3)s2)o1 | n | n | n | n
Cc1cc(C)nc(-n2nc(C)c3c(C(F)(F)F)cc(=O)[nH]c32)n1 | n | n | n | n
